Activity calls are given as the source filed them. No cut-off for these calls is given here.
How the values were obtained:
Plasmodium falciparum [1] = experiment: Antimalarial activity against Plasmodium falciparum TM90C2B incubated for 48 hrs by [3H]-hypoxanthine incorporation assay; format: functional, organism-based
[2] = Redox cycling activity of the compound […] measured after 45 mins by phenol red reagent based horseradish peroxidase coupled assay
In short: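 Redox cycling EC50 determined by the phenol red horseradish peroxidase assay.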

Plasmodium falciparum [3] = experiment: Antimalarial activity against Plasmodium falciparum K1 incubated for 48 hrs by [3H]-hypoxanthine incorporation assay; format: functional, organism-based
Plasmodium falciparum [4] = experiment: Antimalarial activity against asexual stage of Plasmodium falciparum 3D7 infected in erythrocytes assessed as reduction in parasite growth incubated for 48 hrs under hypoxic condition by Hoechst 33342 staining based flow cytometry; format: functional, organism-based; details: 3D7, 48 h
In short: (§1)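 Asexual Dd2 and 3D7 parasites in erythrocytes; DNA content of infected cells measured by Hoechst 33342 staining and FACS. IC50 is the concentration giving 50% of the net fluorescence of untreated control cultures; mean ± SD of n = 3 separate determinations.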

Plasmodium falciparum [5] = experiment: Antimalarial activity against asexual stage of Plasmodium falciparum K1 assessed as reduction in parasite growth incubated for 96 hrs by SYBR Green I dye-based fluorescence assay; format: functional, organism-based; details: K1, 96 h
In short: (§2)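 Asexual NF54, K1 and W2 parasites; proliferation read as SYBR Green I fluorescence. IC50 is the concentration giving 50% of the net SYBR Green I fluorescence of untreated control cultures; mean ± SEM of n = 3 independent biological replicates.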

Plasmodium falciparum [6] = experiment: Antimalarial activity against Plasmodium falciparum NF54 late gametocytes transfected with luciferase gene incubated for 48 hrs by luciferase reporter gene assay; format: functional, organism-based; details: NF54, 48 h
In short: (§3)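 Gametocytes of NF54-Pfs16-GFP-Luc, early (>95% stage II/III) or late (>90% stage IV/V); luciferase read-out. IC50 is the concentration giving 50% reduction of luminescence; mean ± SEM of n = 3 independent biological replicates.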

Plasmodium falciparum [7] = experiment: Antimalarial activity against asexual stage of Plasmodium falciparum W2 assessed as reduction in parasite growth incubated for 96 hrs by SYBR Green I dye-based fluorescence assay; format: functional, organism-based; details: W2, 96 h
CHO-K1 = experiment: Cytotoxicity against CHOK1 cells assessed as reduction in cell viability incubated for 48 hrs by CellTiter 96 aqueous one solution assay; format: cell-based; details: Cricetulus griseus, CHO-K1, 48 h
In short: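 Cell growth measured by a tetrazolium dye assay. IC50 is the concentration reducing growth by 50% relative to untreated cultures; mean ± SD of n = 3 separate determinations.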

Plasmodium falciparum [8] = experiment: Antimalarial activity against Plasmodium falciparum NF54 incubated for 48 hrs by [3H]-hypoxanthine incorporation assay; format: functional, organism-based
Plasmodium falciparum [9] = experiment: Antimalarial activity against asexual stage of Plasmodium falciparum NF54 assessed as reduction in parasite growth incubated for 96 hrs by SYBR Green I dye-based fluorescence assay; format: functional, organism-based; details: NF54, 96 h; in short: as §2
Plasmodium falciparum [10] = experiment: Antimalarial activity against asexual stage of Plasmodium falciparum Dd2 infected in erythrocytes assessed as reduction in parasite growth incubated for 48 hrs under hypoxic condition by Hoechst 33342 staining based flow cytometry; format: functional, organism-based; details: Dd2, 48 h; in short: as §1
Plasmodium falciparum [11] = experiment: Antimalarial activity against Plasmodium falciparum NF54 early gametocytes transfected with luciferase gene incubated for 48 hrs by luciferase reporter gene assay; format: functional, organism-based; details: NF54, 48 h; in short: as §3
Plasmodium falciparum [12] = experiment: Antimalarial activity against asexual stage of Plasmodium falciparum 3D7 infected in O-positive erythrocytes assessed as reduction in parasite growth incubated for 72 hrs by SYBR Green I dye-based spectrophotometric analysis; format: functional, organism-based; details: 3D7, 72 h
Plasmodium falciparum [13] = experiment: Antimalarial activity against sexual stage of Plasmodium falciparum 3D7 gametocytes assessed as reduction in parasite growth incubated for 3 days by alamar blue staining based assay; format: functional, organism-based; details: 3D7, 72 h
Plasmodium falciparum [14] = experiment: Antimalarial activity against Plasmodium falciparum 3D7 infected in NOD-SCID IL-2Ry deficient mouse assessed as reduction in parasitemia at 50 mg/kg, po administered on day 3 to 6 and measured on day 7 by TER-119-PE and SYTO-19 dye based flow cytometry; format: functional, organism-based
In short: (§4)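 Humanized mouse infected with P. falciparum Pf3D7 0087/N9; oral dosing on Days 3–6 at 5 dose levels spanning 1–50 mg/kg. Parasitemia measured each treatment day and on Day 7. ED90 from non-linear fit of log Day-7 parasitemia against oral dose, relative to untreated controls.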

[15] = Oral bioavailability in C57BL/6 mouse at 20 mg/kg measured upto 24 hrs by LCMS analysis; format: ADME, organism-based; details: in vivo
[16] = Stability in rat liver microsomes incubated for 45 mins in presence of NADPH by chromatographic analysis; format: ADME, Microsome; details: 0.75 h
[17] = Toxicity in C57BL/6 mouse at 20 mg/kg, po; format: organism-based; details: in vivo
In short: (§5)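 Male C57BL6 mice given one dose, 2 mg/kg iv or 20 mg/kg oral (n=3 per route), checked for signs of distress 24 h after dosing.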

[18] = Toxicity in C57BL/6 mouse assessed as distress effect at 2 mg/kg, iv observed upto 24 hrs; format: organism-based; details: in vivo; in short: as §5
[19] = AUC (0 to last) at steady state in C57BL/6 mouse at 2 mg/kg, iv measured upto […] by LCMS analysis; format: ADME, organism-based; parameters: dose 2 mg/kg, time 0 - last, route intravenous; details: in vivo
Plasmodium falciparum [20] = experiment: Antimalarial activity against Plasmodium falciparum 3D7 infected in orally dosed NOD-SCID IL-2Ry deficient mouse assessed as reduction in parasitemia administered on day 3 to 6 and measured on day 7 by TER-119-PE and SYTO-19 dye based flow cytometry; format: functional; details: 3D7, po; in short: as §4
[21] = Volume of distribution in C57BL/6 mouse at 2 mg/kg, iv measured upto 24 hrs by LCMS analysis; format: ADME, organism-based; details: in vivo
[22] = Half life in C57BL/6 mouse at 2 mg/kg, iv measured upto 24 hrs by LCMS analysis; format: ADME, organism-based; details: in vivo
[23] = Toxicity in C57BL/6 mouse at 2 mg/kg, iv; format: organism-based; details: in vivo; in short: as §5
[24] = Solubility of compound at pH 7.4 measured after 24 hrs; format: physicochemical; details: buffer
In short: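 Water solubility measured at pH 7.4.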

[25] = Cmax in C57BL/6 mouse at 20 mg/kg, po measured upto 24 hrs by LCMS analysis; format: ADME, organism-based; parameters: dose 20 mg/kg, route oral; details: in vivo
[26] = Half life in C57BL/6 mouse at 20 mg/kg, po measured upto 24 hrs by LCMS analysis; format: ADME, organism-based; details: in vivo
[27] = AUC (0 to last) in C57BL/6 mouse at 20 mg/kg, po measured upto 24 hrs by LCMS analysis; format: ADME, organism-based; parameters: dose 20 mg/kg, time 0 - last, route oral; details: in vivo
[28] = Effective permeability of compound at pH 7.4 measured after 16 hrs PAMPA; format: ADME; details: pH 7.4, 16 h
[29] = Time at which plasma concentration stays above in vitro IC50 for asexual stage of Plasmodium falciparum 3D7 infected in erythrocytes in C57BL/6 mouse at 20 mg/kg, po; format: ADME, organism-based; details: in vivo
[30] = Tmax in C57BL/6 mouse at 20 mg/kg, po measured upto 24 hrs by LCMS analysis; format: ADME, organism-based; details: in vivo
[31] = Toxicity in C57BL/6 mouse assessed as distress effect at 20 mg/kg, po observed upto 24 hrs; format: organism-based; details: in vivo; in short: as §5

| SMILES | IC50 (Plasmodium falciparum [1]) [nM] | Activity [2] | IC50 (Plasmodium falciparum [3]) [nM] | IC50 (Plasmodium falciparum [4]) [nM] | IC50 (Plasmodium falciparum [5]) [nM] | IC50 (Plasmodium falciparum [6]) [nM] | IC50 (Plasmodium falciparum [7]) [nM] | IC50 (CHO-K1) [nM] | IC50 (Plasmodium falciparum [8]) [nM] | IC50 (Plasmodium falciparum [9]) [nM] | IC50 (Plasmodium falciparum [10]) [nM] | IC50 (Plasmodium falciparum [11]) [nM] | EC50 (Plasmodium falciparum [12]) [nM] | EC50 (Plasmodium falciparum [13]) [nM] | further results |
| --- | --- | --- | --- | --- | --- | --- | --- | --- | --- | --- | --- | --- | --- | --- | --- |
| CCCn1c2c([n+](CC)c1C)C(=O)c1ccccc1C2=O | 2.2 | Active | 2.2 | 3.7 | 6.5 | 709 | 4.94 | 8200 | 1.2 | 3.45 | 8.4 | 390 |  |  |  |
| CCCCn1c2c([n+](CC)c1C)C(=O)c1ccccc1C2=O | 1.4 | Active | 1.8 | 4.2 | 2.4 | 320 | 2.88 | 37000 | 1 | 1.64 | 9.1 | 268 |  |  |  |
| CCOc1ccc(N(C(C)=O)C2=C(NC)C(=O)c3ccccc3C2=O)cc1 |  |  |  |  |  |  |  |  |  |  |  |  | 1 | 122 |  |
| CCOc1ccc(-[n+]2c3c(n(C)c2C)C(=O)c2ccccc2C3=O)cc1 |  |  |  |  |  |  |  |  |  |  |  |  | 1 | 93 |  |
| O=C1C(O)=C([C@H]2CC[C@H](c3ccc(Cl)cc3)CC2)C(=O)c2ccccc21 [ATOVAQUONE] | 11500 |  | 0.5 | 2.8 |  |  |  |  | 0.4 |  | 2.5 |  |  |  |  |
| C[C@H]1[C@H](OC(=O)CCC(=O)O)O[C@@H]2O[C@@]3(C)CC[C@H]4[C@H](C)CC[C@@H]1[C@@]24OO3 [ARTESUNATE] | 2.7 |  | 1.4 | 22.8 | 3.26 | 259 |  |  | 3.2 | 3 | 13.3 | 63 |  |  |  |
| CCCn1c2c([n+](C(C)C)c1C)C(=O)c1ccccc1C2=O | 1.8 | Active | 2.1 | 4 | 3.1 | 567 | 2.2 | 26800 | 1 | 2.28 | 8 | 162 |  |  |  |
| CCOc1ccc(N(C(C)=O)C2=C(N(C)C)C(=O)c3ccccc3C2=O)cc1 |  |  |  |  |  |  |  |  |  |  |  |  | 32 | 319 |  |
| Cc1n(C(C)C)c2c([n+]1C(C)C)C(=O)c1ccccc1C2=O.[Br-] | 1.6 | Active | 1.9 | 6.5 | 2.5 | 653 | 2.18 | 56700 | 1 | 1.43 | 4.7 | 72 |  |  | Activity (Plasmodium falciparum [14]): inactive; bioavailability [15]: 5%; Stability [16]: Stable; Activity [17]: Non-Toxic; Activity [18]: Non-Toxic; AUClast [19]: 130 µmol·min/L; ED90 (Plasmodium falciparum [20]): 34 mg/kg; Vd [21]: 8.3 L/kg; half-life [22]: 1.4 h; Activity [23]: Non-Toxic; solubility at 24 h [24]: > 100 µM; Cmax [25]: 337 nM; half-life [26]: 11.3 h; AUClast [27]: 69 µmol·min/L; Peff [28]: Impermeable; Time [29]: 24 h; Tmax [30]: 2 h; Activity [31]: Non-Toxic |

— ChEMBL document CHEMBL4334542, “Antimalarial N 1,N 3-Dialkyldioxonaphthoimidazoliums: Synthesis, Biological Activity, and Structure-activity Relationships” (ACS Med Chem Lett, 2020)
